The target of assay [1] is Ribosomal protein S6 kinase alpha-3 (Homo sapiens, UniProt P51812). The experiment in a line: Inhibition of RSK2 domain 1 in human HeLa cells lysate pre incubated for 15 mins followed by ADP acyl phosphate probe addition and measured after 10 mins by LC-MS/MS analysis. The class given is subcellular.
A short description of assay [2]: Inhibition of PKD1/2 in human HeLa cells lysate at 50 uM pre incubated for 15 mins followed by ATP acyl phosphate probe addition and measured after 10 mins by LC-MS/MS analysis relative to control. As to conditions: 25 min, condition cancer.
Assay [3] addresses Serine/threonine-protein kinase/endoribonuclease IRE1 (Homo sapiens, UniProt O75460). The experiment in a line: Inhibition of IRE1 in human HeLa cells lysate at 2 uM pre incubated for 15 mins followed by ADP acyl phosphate probe addition and measured after 10 mins by LC-MS/MS analysis relative to control. Conditions: time 25.0 min. The class given is subcellular.
Assay [4] concerns the target T1, Serine/threonine-protein kinase Sgk3 (Homo sapiens) (UniProt Q96BR1).
T1 sequence (whole entry): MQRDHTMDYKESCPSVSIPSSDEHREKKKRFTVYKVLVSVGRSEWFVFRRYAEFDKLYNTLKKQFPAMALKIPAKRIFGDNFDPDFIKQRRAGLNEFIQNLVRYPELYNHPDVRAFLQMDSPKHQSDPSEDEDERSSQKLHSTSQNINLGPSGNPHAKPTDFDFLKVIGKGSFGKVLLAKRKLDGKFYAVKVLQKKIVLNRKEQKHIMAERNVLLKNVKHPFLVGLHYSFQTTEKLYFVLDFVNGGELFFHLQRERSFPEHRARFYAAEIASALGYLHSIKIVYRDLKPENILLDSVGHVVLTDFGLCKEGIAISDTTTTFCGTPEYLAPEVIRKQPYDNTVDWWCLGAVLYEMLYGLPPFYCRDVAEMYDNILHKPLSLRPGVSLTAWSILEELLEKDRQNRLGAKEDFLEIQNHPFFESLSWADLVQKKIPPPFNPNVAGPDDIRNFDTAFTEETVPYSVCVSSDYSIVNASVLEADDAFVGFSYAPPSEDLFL
In words: Inhibition of SGK3 in human HeLa cells lysate at 2 uM pre incubated for 15 mins followed by ATP acyl phosphate probe addition and measured after 10 mins by LC-MS/MS analysis relative to control. Conditions: time 25.0 min. In kind it is subcellular.

Assay [5] is described as follows: Inhibition of MAP3K2/MAP3K3 in human HeLa cells lysate at 10 uM pre incubated for 15 mins followed by ADP acyl phosphate probe addition and measured after 10 mins by LC-MS/MS analysis relative to control. As to conditions: 25 min, condition cancer.
The test system of another assay is A549. In words: Antitumor activity against human A549 cells xenografted in NOD/SCID mouse assessed as reduction in BMK activation at 50 mg/kg, ip administered twice a day for 2 days by Western blot analysis. As to conditions: time 2.0 day. The class given is functional, organism-based. Summed up:
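A549 cells (1×10^6, in DMEM) were injected s.c. into the right flank of 6-week-old Nod/Scid mice. On day 21, mice received 50 mg/kg twice daily or carrier; 2 per group. After 2 days, tumors were homogenized in E1A buffer. Western blot read BMK1 activation (mobility shift) and p21, quantified by densitometry normalized to GAPDH.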

For assay [6], the target named is Calcium/calmodulin-dependent protein kinase type 1D (Homo sapiens, UniProt Q8IU85). The experiment in a line: Inhibition of CAMK1d in human HeLa cells lysate pre incubated for 15 mins followed by ATP acyl phosphate probe addition and measured after 10 mins by LC-MS/MS analysis. In kind it is subcellular. In outline: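 KiNativ-type profiling in HeLa lysate (5 mg/mL total protein). Lysate preincubated 15 min with inhibitor at 50, 10, 2, 0.8 or 0 μM, then ATP or ADP acylphosphate probe added (5 μM final) for 10 min. Reaction stopped with urea and analysed by targeted MS, using up to four fragment ions per kinase peptide-probe conjugate. % inhibition calculated against untreated lysate. Duplicate reactions.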
Calcium/calmodulin-dependent protein kinase type 1D, sequence (Q8IU85 whole entry, the tested form may be a part): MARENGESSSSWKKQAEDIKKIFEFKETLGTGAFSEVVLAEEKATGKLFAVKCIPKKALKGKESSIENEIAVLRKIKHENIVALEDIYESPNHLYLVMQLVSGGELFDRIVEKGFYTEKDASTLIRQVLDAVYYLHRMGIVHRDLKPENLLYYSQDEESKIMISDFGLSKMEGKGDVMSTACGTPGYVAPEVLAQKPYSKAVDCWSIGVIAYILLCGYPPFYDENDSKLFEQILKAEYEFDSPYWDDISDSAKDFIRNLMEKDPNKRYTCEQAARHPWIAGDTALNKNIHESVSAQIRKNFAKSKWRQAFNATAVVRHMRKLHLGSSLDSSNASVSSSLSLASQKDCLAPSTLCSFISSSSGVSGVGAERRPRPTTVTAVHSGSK

The target in assay [7] is Serine/threonine-protein kinase mTOR (Homo sapiens, UniProt P42345). The experiment in a line: Inhibition of FRAP in human HeLa cells lysate at 2 uM pre incubated for 15 mins followed by ATP acyl phosphate probe addition and measured after 10 mins by LC-MS/MS analysis relative to control. The class given is subcellular. Conditions: time 25.0 min.
The next assay concerns the target RPS6KA1/RPS6KA2/RPS6KA3 (Homo sapiens, UniProt P51812+Q15349+Q15418). In words: Inhibition of RSK1/2/3 in human HeLa cells lysate at 2 uM pre incubated for 15 mins followed by ADP acyl phosphate probe addition and measured after 10 mins by LC-MS/MS analysis relative to control. In kind it is subcellular. As to conditions: time 25.0 min.
For assay [8], the target named is T2, Scaffold protein ILK (Homo sapiens) (UniProt Q13418).
T2 sequence (whole entry): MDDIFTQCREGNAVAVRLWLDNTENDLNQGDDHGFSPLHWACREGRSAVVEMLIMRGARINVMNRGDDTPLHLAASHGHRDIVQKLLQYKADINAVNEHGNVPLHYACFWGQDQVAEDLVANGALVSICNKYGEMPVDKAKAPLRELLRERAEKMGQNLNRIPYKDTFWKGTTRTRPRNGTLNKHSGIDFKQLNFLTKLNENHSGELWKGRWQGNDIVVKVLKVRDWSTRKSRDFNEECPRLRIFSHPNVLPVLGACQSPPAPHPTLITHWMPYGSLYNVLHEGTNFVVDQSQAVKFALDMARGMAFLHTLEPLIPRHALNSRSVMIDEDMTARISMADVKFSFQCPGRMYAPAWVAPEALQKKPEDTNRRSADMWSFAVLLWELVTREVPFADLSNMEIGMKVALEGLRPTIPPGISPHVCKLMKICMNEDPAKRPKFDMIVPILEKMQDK
In words: Inhibition of ILK in human HeLa cells lysate at 2 uM pre incubated for 15 mins followed by ATP acyl phosphate probe addition and measured after 10 mins by LC-MS/MS analysis relative to control. The class given is subcellular. Conditions: time 25.0 min.

The target in assay [9] is Cyclin-dependent kinase 2 (Homo sapiens, UniProt P24941). The experiment in a line: Inhibition of CDK2 K2 site in human HeLa cells lysate pre incubated for 15 mins followed by ATP acyl phosphate probe addition and measured after 10 mins by LC-MS/MS analysis. The class given is subcellular. Summed up: (§1)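 KiNativ profiling in HeLa lysate (5 mg/mL total protein). Lysate incubated 15 min with inhibitor at 50, 10, 2, 0.8 or 0 μM. ATP or ADP acylphosphate probe then added (5 μM final) and reacted 10 min. Reaction stopped with urea and analysed by targeted MS, using up to four fragment ions per kinase peptide-probe conjugate. % inhibition taken against untreated lysate. Run in duplicate.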

In assay [10] the target is Ribosomal protein S6 kinase alpha-5 (Homo sapiens, UniProt O75582). The experiment in a line: Inhibition of MSK1 domain 1 K1 site in human HeLa cells lysate at 10 uM pre incubated for 15 mins followed by ADP acyl phosphate probe addition and measured after 10 mins by LC-MS/MS analysis relative to control. The class given is subcellular. As to conditions: time 25.0 min.
Ribosomal protein S6 kinase alpha-5, sequence (O75582 whole entry, looked up, the tested form may be a part): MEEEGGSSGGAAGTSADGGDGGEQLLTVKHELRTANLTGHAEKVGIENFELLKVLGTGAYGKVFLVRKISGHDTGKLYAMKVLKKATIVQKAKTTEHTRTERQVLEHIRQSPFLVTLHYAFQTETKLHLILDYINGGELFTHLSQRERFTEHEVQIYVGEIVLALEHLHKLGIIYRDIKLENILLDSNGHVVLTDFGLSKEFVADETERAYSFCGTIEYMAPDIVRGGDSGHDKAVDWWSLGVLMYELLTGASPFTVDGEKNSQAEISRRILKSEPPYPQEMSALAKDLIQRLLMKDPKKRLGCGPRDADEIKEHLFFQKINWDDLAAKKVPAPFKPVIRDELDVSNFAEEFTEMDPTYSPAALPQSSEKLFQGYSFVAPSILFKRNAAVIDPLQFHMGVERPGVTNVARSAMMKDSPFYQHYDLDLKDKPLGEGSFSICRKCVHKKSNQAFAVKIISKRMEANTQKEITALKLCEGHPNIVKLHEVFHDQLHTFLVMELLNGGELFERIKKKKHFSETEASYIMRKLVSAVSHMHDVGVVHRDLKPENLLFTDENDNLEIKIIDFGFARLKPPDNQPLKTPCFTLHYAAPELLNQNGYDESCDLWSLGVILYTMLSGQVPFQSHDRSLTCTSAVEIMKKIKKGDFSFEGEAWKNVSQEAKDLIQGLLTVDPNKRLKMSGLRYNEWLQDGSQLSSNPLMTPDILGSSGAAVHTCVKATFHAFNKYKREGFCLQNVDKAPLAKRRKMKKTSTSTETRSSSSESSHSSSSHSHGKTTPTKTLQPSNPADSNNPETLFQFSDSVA

The target of assay [11] is Ribosomal protein S6 kinase alpha-6 (Homo sapiens) (UniProt Q9UK32). In words: Inhibition of C-terminal RPS6KA6 kinase domain (unknown origin) assessed as remaining activity at 10 uM by ATP-competition binding assay relative to control.
Assay [12] has as its target Cyclin-dependent kinase 7 (Homo sapiens, UniProt P50613). In words: Inhibition of CDK7 in human HeLa cells lysate at 2 uM pre incubated for 15 mins followed by ATP acyl phosphate probe addition and measured after 10 mins by LC-MS/MS analysis relative to control. The class given is subcellular. Conditions: time 25.0 min. In outline:
as §1

Molecules are shown by their SMILES. Calls of active or inactive are those of the source. The calls are words filed in the database; no cut-off is given here.

Cyclin-dependent kinase 7, sequence (P50613 whole entry): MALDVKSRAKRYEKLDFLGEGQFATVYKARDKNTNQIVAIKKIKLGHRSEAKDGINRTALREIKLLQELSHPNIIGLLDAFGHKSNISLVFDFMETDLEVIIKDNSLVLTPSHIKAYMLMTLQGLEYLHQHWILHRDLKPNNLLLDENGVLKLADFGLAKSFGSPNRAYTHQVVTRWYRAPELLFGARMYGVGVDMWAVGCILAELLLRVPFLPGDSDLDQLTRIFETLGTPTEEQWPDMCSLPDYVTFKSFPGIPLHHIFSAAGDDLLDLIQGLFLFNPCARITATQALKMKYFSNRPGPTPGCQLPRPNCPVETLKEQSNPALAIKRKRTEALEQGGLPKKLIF
RPS6KA1/RPS6KA2/RPS6KA3, sequence (P51812 whole entry, looked up): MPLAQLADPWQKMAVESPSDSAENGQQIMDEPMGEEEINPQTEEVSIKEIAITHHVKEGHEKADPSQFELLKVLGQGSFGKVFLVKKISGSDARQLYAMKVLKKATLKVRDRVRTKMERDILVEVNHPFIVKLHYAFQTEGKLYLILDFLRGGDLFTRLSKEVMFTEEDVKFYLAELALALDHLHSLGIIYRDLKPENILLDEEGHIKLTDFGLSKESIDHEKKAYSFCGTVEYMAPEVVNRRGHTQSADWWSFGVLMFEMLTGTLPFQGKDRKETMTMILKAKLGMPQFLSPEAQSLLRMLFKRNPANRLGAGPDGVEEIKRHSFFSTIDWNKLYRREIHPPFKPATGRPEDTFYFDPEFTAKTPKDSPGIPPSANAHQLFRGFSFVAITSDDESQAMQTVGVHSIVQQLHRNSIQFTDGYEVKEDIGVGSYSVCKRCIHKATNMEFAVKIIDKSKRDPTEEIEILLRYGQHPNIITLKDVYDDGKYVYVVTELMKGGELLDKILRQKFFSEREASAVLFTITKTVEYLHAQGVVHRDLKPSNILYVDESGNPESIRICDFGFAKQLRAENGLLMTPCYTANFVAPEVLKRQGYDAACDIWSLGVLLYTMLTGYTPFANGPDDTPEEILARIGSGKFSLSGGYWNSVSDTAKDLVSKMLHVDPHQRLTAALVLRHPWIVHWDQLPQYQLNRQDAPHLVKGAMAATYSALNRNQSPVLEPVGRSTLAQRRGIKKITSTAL
RPS6KA1/RPS6KA2/RPS6KA3, sequence (Q15349 whole entry, looked up): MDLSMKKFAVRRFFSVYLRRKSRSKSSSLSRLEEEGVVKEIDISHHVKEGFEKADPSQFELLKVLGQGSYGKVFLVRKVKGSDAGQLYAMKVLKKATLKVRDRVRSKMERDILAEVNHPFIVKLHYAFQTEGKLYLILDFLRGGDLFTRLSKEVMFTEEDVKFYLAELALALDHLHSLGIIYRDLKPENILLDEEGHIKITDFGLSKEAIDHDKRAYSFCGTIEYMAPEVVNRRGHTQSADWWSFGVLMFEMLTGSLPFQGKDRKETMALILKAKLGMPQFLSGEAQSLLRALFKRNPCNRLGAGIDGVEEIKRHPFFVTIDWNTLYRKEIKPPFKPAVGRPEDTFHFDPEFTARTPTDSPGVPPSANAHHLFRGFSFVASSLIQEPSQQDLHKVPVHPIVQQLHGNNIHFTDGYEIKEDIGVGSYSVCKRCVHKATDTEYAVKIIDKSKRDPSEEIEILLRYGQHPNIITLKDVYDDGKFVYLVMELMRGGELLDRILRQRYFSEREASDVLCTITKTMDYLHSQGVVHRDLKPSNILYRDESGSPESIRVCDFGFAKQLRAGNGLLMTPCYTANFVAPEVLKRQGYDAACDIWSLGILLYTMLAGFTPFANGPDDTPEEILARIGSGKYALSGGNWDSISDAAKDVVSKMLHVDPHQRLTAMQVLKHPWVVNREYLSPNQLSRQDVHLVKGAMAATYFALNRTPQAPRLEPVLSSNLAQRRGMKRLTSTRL
RPS6KA1/RPS6KA2/RPS6KA3, sequence (Q15418 whole entry, looked up): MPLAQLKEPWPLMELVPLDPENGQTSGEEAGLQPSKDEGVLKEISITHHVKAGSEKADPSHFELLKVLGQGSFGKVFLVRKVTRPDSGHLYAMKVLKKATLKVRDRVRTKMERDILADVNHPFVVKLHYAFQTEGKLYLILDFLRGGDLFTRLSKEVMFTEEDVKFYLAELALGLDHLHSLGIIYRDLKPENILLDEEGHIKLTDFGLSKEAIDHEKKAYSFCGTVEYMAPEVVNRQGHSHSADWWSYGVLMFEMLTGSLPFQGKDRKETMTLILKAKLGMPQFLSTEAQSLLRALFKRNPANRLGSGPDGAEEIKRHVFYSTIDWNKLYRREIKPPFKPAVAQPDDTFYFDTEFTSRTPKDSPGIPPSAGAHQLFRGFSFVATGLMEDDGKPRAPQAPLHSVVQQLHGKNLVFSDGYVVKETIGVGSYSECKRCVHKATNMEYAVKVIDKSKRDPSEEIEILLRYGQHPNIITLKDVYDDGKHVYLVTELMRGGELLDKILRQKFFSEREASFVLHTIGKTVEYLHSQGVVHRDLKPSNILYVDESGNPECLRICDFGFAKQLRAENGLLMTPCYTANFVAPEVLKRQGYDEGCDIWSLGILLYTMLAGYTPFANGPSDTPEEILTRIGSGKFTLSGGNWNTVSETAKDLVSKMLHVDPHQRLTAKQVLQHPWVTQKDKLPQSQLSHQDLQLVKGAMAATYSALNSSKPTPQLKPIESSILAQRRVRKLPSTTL
Ribosomal protein S6 kinase alpha-3, sequence (P51812 whole entry, the tested form may be a part): as the sequence (P51812 whole entry, looked up) above
Serine/threonine-protein kinase/endoribonuclease IRE1, sequence (O75460 19-977 limits assumed): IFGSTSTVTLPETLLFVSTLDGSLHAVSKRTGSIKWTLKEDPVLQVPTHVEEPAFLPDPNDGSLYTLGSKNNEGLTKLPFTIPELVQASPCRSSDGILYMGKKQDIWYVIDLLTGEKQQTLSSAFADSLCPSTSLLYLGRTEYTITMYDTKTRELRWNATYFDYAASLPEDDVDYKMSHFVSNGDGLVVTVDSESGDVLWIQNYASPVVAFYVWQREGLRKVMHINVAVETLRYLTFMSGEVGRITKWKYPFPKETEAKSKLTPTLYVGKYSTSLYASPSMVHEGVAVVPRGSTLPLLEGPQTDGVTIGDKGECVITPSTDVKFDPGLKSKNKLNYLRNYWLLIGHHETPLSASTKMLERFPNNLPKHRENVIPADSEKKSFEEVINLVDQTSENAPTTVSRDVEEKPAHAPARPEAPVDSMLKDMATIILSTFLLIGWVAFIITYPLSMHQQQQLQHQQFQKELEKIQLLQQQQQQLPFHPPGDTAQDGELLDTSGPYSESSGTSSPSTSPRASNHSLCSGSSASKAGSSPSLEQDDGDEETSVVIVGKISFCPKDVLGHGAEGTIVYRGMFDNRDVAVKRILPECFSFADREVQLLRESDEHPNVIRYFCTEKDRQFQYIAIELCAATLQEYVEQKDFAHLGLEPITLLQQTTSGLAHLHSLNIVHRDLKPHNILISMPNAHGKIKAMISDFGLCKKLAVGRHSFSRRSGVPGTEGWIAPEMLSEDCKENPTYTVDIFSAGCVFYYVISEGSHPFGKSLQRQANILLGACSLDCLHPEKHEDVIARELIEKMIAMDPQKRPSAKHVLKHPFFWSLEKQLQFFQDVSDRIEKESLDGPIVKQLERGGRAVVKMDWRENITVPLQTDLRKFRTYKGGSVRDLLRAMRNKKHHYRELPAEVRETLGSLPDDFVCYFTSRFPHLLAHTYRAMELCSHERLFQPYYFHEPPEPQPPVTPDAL

For the compound `CCOc1cc(N2CCC(O)CC2)ccc1Nc1ncc2c(n1)N(C)c1ccccc1C(=O)N2C`, the IC50 in assay [1], in assay [6] and in assay [9] was over 50 µM in each case. Besides, the inhibition at 50 µM in [2] was determined as 13.9%. In addition, the inhibition in assay [3] amounted to 16.5%; in assay [4] it was 15.9%; in assay [7], 4.6%; on RPS6KA1/RPS6KA2/RPS6KA3 it was 9.4%; in assay [8], 13.4%; in assay [10] it was 1.8%. Also, the inhibition in assay [12] was -7.9%. Also, the inhibition at 10 µM in assay [5] is -18.3%. In addition, the outcome in the assay on A549 was Active. For the same compound, the Activity in [11] was 31%.
